Assay results taken from the EternaBench riboswitch data.

System: MS2 coat protein
Test: apparent Kd, MS2 coat protein; higher = weaker binding; RNA-MaP array; FMN 200 µM where present
Procedure, shortened: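 Binding was read on Illumina sequencing-chip clusters where stalled E. coli RNA polymerase had transcribed each design. A titration of SNAP-549-labelled MS2 coat protein began at 0.7 or 1.5 nM and doubled to 3 µM, once without ligand and once with constant ligand, in 100 mM Tris-HCl pH 7.5, 80 mM KCl, 4 mM MgCl2, BSA, DTT, yeast tRNA and Tween-20. The apparent Kd is the median of filtered per-cluster binding-curve fits, based on green signal normalised to red-channel RNA signal and control-cluster median Fmax.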

[1] = designed as: OFF switch for flavin mononucleotide, no ligand
[2] = ligand present: flavin mononucleotide, designed as: OFF switch for flavin mononucleotide
[3] = designed as: ON switch for flavin mononucleotide, no ligand
[4] = ligand present: flavin mononucleotide, designed as: ON switch for flavin mononucleotide

| Sequence | apparent Kd [1] | apparent Kd [2] | apparent Kd [3] | apparent Kd [4] |
| --- | --- | --- | --- | --- |
| GGAAAGCGAGGAUAUACAUGAGGAUCACCCAUGUAAAAGAAAAGAAAAGAAAGAAAAUGUAGAAGGCGCAAAAA | 47.8 nM | 48.4 nM |  |  |
| GGAAAGCGAGGAUAUACAUGAGGAUCACCCAUGUAAACAAACAAACAAACAAACAAAUGUAGAAGGCGCAAAAC | 43.9 nM | 43 nM |  |  |
| GGAAAUCAUGUAGGAUAUGCAUGGCGAAGCUACGCAGAAGGACAUGAGGAUCACCCAUGUGCUAGCUACCGGAUACGGUGGCAA | 78.8 nM | 288 nM |  |  |
| GGAAAUCAUGUAGGAUAUGCAUGGCGAAGCUACGCAGAAGGACAUGAGGAUCACCCAUGUUAUAGCGUCCGAGUAAGGAUGCAA | 42.1 nM | 123 nM |  |  |
| GGAAGACAAAGUCUUCCAAAUCGAACAUGAGGAUCACCCAUGUAGGAUAUGCUACUCAAAGAGUAGCAGAAGGACAUGUGCUUU | 40.1 nM | 193 nM |  |  |
| GGACCGCGCAGAGUUGACGGUCGGCAGGAUAUGACAUGAGGAUCACCCAUGUGAACUCCAUUGGGUCAGAAGGGCCACGACGAA | 21.1 nM | 77.3 nM |  |  |
| GGACGUCACAUCUACAUGAGGAUCACCCAUGUCAAAAGACAUGAGGAUAUGCUACCUAAUUGGUAGCAGAAGGCAUGGACGUCC |  |  | 1070 nM | 71.5 nM |
| GGACGUCACAUUUACAUGAGGAUCACCCAUGUCAAAAGACAUGAGGAUAUGGAUGCGAAACGCAUCCAGAAGGCAUGGACGUCC |  |  | 286 nM | 27.8 nM |
| GGAGAACAUGAGGAUCACCCAUGUGGAUGGGCGCUAGGAUAUGCGGGAGGGUGAAGAGAAGCAGAAGGAGUGGAUA |  |  | 77.6 nM | 76.1 nM |
| GGAGACCUCACAGGAUAUGCUGGACUUUGUCCAGCAGAAGGGUGAACACAUGAGGAUCACCCAUGUGGUCUCCAAAUAUUUAAU |  |  | 816 nM | 74.2 nM |
| GGAGCACACAUUAACAUGAGGAUCACCCAUGUCAAAAGACAUGAGGAUAUGGUUCCGAAAAGGAUCCAGAAGGCAUGGUGCUCC |  |  | 356 nM | 15.5 nM |
| GGAGCACACAUUAACAUGAGGAUCACCCAUGUCAAUAGACAUGAGGAUAUGGAUCCGAAAAGGAUCCAGAAGGCAUGGUGCUCC |  |  | 130 nM | 10 nM |
| GGAGCACAUGAAUACAUGAGGAUCACCCAUGUCGAAUGAUAUGAGGAUAUGGAUCGGAAAACGAUCUAGAAGGCAUAGUGCUCC |  |  | 76.5 nM | 10.2 nM |
| GGAGCACGCACAGGAUAUCCGGCGACGCUCGUCGGAGAAGGGUGACAUGAGGAUCACCCAUGUACGUGCAACUCAGUUUGAGAG |  |  | 43.6 nM | 36.1 nM |
| GGAGCCGGUACUGAGGAUAUUCAUAUUAAAACAUGAGGAUCACCCAUGUAGGCCAGAAGGCCUUGGGAGAAGGCAGAUCGGCUCC |  |  | 408 nM | 25.9 nM |
| GGAGGGCCUCGAGGAUAUCGCUGCGGUCGUCUGACAUGAGGAUCACCCAUGUGAGAAGGCGAGGCUACUGACUAUGCCCGUUAU | 27.9 nM | 275 nM |  |  |
| GGAUAGGACAGAGGAUAUACGGAUAGGAUCUACUAUCCUCCUUAAAUAACAUGAGGAUCACCCAUGUAGAAGGCUGUCCUAUCG | 16.9 nM | 40.5 nM |  |  |
| GGAUAGGACAGAGGAUAUACGGCUAGGAGAUACUAGCUACUAUUCCUCACAUGAGGAUCACCCAUGUAGAAGGCUGUCCUAUCG | 17.6 nM | 140 nM |  |  |
| GGAUAGGACAGAGGAUAUACGUGCUAGAGAUACUAGCAAAAUCUCCUCACAUGAGGAUCACCCAUGUAGAAGGCUGUCCUAUCG | 9.85 nM | 201 nM |  |  |
| GGAUAGGACAGAGGAUAUACGUGCUAGAGAUACUAGCAAAAUUUACUCACAUGAGGAUCACCCAUGUAGAAGGCUGUCCUAUCG | 5.09 nM | 22.2 nM |  |  |
| GGAUAGGACAGAGGAUAUACGUGCUAGAGAUACUAGCAAAAUUUCCUCACAUGAGGAUCACCCAUGUAGAAGGUUGUCCUAUCG | 5.14 nM | 11.8 nM |  |  |

| Sequence | apparent Kd [1] | apparent Kd [2] | apparent Kd [3] | apparent Kd [4] |
| --- | --- | --- | --- | --- |
| GGAUAGGACAGAGGAUAUACGUGCUAGAGAUACUAGCAAAUAAUCCUUACAUGAGGAUCACCCAUGUAGAAGGCUGUCCUAUCG | 20.2 nM | 48 nM |  |  |
| GGAUAGGACAGAGGAUAUACGUGCUAGAGCUACUAGCAAAAUUUCCUCACAUGAGGAUCACCCAUGUAGAAGGCUGUCCUAUCG | 15.6 nM | 463 nM |  |  |
| GGAUAGGACAGAGGAUAUGCGUGCUAGAGAUACUAGCAAAAUUUCCUCACAUGAGGAUCACCCAUGUAGAAGGCUGUCCUAUCG | 7.75 nM | 66.2 nM |  |  |
| GGAUAGUGAGGAUAUCGAUGUUAGGAGGAUGAGGUAGGAUGCGAGAAGGCACAUGAGGAUCACCCAUGUAUGGU | 48.8 nM | 38.8 nM |  |  |
| GGAUCAUAUGUUAGGAUAUGCUGGACCUUGGUUCAGCAGAAGGGACAUGAGGAUCACCCAUGUCAUGUCGAUCC | 21 nM | 22.3 nM |  |  |
| GGAUCCAACACAGGAUAUGCUGGACUUUGUCCAGCAGAAGGGUGAAGAACAUGAGGAUCACCCAUGUGGAUCCAUAUAUUUAAU |  |  | 483 nM | 42.4 nM |
| GGAUCGAAAGUGAGGAUAUGCUGGUCCUUGGAUCAGCAGAAGGCACAUGAGGAUCACCCAUGUGAUUUCGAUCC | 16.6 nM | 25 nM |  |  |
| GGAUCGAAUGUGAGGAUAUGCUGGUCCUUGGAUCAGCAGAAGGCACAUGAGGAUCACCCAUGUGACUAAGAUCC | 32.7 nM | 248 nM |  |  |
| GGAUCGAGUGUGAGGAUAUACCUAUGGAAACAUAGGUAGAAGGCACAUGAGGAUCACCCAUGUCCUAACGGUCC | 350 nM | 514 nM |  |  |
| GGAUGACAAAGUCAUCCAAUACGAACAUGAGGAUCACCCAUGUAGGAUAUCGUACUCAAAGAGUACGAGAAGGACAUGUGCCUU | 37.6 nM | 236 nM |  |  |
| GGAUGACAAAGUCAUCCAAUACGAACAUGAGGAUCACCCAUGUAGGAUAUGCUACAUGAGGAUCACCAGAAGGACAUGUGCCUU | 123 nM | 135 nM |  |  |
| GGAUGACAAAGUCAUCCAUAACGAACAUGAGGAUCACCCAUGUAGGAUAUGCUACUCAAAGAGUAGCAGAAGGACAUGUGCCUU | 36 nM | 239 nM |  |  |
| GGAUGACAAAGUCAUCCAUUACGAACAUGAGGAUCACCCAUGUAGGAUAUGCUUCACAAAGUGAAGCAGAAGGACAUGUGUCUU | 30.2 nM | 154 nM |  |  |
| GGAUGACAAAGUCAUCCUAAACGAACAUGAGGAUCACCCAUGUAGGAUAUGCUACACAAAGUGUAGCAGAAGGACAUGUGCCUU | 37.1 nM | 269 nM |  |  |
| GGAUGACAAAGUCAUCCUUAACGAACAUGAGGAUCACCCAUGUAGGAUAUGCUACUCAAAGAGUAGCAGAAGGACAUGUGUCUU | 31.1 nM | 159 nM |  |  |
| GGAUUAAUAGCCCACAUGAGGAUCACCCAUGUAGUAUUUUACAAGGAUAUGGUGGGACUUCGUGGCCAGAAGGUGUAAAGGAUC |  |  | 451 nM | 397 nM |
| GGAUUAAUAGUCCACAUGAGGAUCACCCAUGUAGUAUUUUGCAAGGAUAUGGUGGGACUUCGUGGCCAGAAGGUGUAAAGGAUC |  |  | 128 nM | 99.2 nM |
| GGAUUACAUGAGGAUCACCCAUGUGAGGAUAUCGAUGUCCCUAGCAGCGUGCGGGACUCGAGAAGGCACUUGGA | 47.5 nM | 248 nM |  |  |
| GGAUUACGAGGAUAUCGAUUUUAGUACAUGAGGAUCACCCAUGUUGUCCAGGUCUCGUUUCGAGAAGGCGUGAUUC | 65.1 nM | 48.7 nM |  |  |
| GGAUUUACUGAGGAUAUUGCAUCACCCGACUGAUAAGAAGGCAGAACAUGAGGAUCACCCAUGUGGGUCGUCAA | 21.9 nM | 28.2 nM |  |  |
